{"source": "ChEMBL document CHEMBL4311947", "about": "“Discovery of Novel Naphthylphenylketone and Naphthylphenylamine Derivatives as Cell Division Cycle 25B (CDC25B) Phosphatase Inhibitors: Design, Synthesis, Inhibition Mechanism, and in Vitro Efficacy against Melanoma Cell Lines” (J Med Chem, 2019)", "key": {"[1]": {"target": "T1, M-phase inducer phosphatase 1 (Homo sapiens, UniProt P30304)", "T1 sequence (P30304 whole entry)": "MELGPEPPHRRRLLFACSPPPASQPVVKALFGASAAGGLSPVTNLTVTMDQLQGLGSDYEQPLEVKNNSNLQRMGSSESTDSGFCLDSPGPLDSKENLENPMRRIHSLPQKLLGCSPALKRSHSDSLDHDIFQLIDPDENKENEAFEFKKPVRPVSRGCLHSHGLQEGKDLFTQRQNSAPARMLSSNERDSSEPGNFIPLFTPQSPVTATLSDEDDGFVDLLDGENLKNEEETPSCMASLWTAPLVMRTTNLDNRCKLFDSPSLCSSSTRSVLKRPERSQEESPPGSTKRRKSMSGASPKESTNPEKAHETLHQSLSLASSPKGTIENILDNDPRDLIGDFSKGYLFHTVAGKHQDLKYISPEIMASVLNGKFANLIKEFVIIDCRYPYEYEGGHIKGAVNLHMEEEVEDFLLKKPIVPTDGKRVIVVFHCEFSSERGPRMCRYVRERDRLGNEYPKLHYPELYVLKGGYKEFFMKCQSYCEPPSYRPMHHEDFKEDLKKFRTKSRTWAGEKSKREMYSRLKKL", "test": "Inhibition of N-terminal His6-tagged human CDC25A (336 to 508 residues) expressed in Escherichia coli BL21(DE3) cells using OMFP as substrate by double reciprocal Lineweaver-Burk plot analysis", "method_in_brief": "(§1)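 Recombinant CDC25 form (15–25 nM) in 20 mM Tris-HCl pH 7.8, 0.5 mM TCEP, 1% (v/v) DMSO, with or without inhibitor. Reaction started with 0.5–25 µM OMFP; O-methylfluorescein formation followed continuously at 30°C (ex 485/em 530 nm). Initial rates (AU/min) analysed in Lineweaver-Burk plots for Vmax, KM and mechanism; Ki averaged from at least three independent experiments, only roughly estimated for mixed inhibition.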"}, "[2]": {"target": "T2, M-phase inducer phosphatase 2 (Homo sapiens) (UniProt P30305)", "T2 sequence (whole entry)": "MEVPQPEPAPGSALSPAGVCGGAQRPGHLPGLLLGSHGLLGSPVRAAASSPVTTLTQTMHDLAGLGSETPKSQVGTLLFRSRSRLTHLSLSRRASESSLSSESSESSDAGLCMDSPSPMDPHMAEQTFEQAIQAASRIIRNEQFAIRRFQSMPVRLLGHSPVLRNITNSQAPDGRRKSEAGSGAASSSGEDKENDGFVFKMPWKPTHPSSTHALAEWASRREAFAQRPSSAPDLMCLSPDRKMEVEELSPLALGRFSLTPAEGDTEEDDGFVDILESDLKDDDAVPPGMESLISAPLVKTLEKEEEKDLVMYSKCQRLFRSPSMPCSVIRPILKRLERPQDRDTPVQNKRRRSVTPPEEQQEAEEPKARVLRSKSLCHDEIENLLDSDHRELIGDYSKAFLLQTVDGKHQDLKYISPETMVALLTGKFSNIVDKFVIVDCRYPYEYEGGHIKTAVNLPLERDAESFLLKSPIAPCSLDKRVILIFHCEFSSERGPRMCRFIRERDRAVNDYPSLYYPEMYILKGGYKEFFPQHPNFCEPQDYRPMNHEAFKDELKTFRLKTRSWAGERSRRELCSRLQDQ", "test": "Inhibition of N-terminal His6-tagged human CDC25B (377 to 550 residues) expressed in Escherichia coli BL21(DE3) cells assessed as reduction in Vmax using OMFP as substrate by double reciprocal Lineweaver-Burk plot analysis", "method_in_brief": "as §1"}, "A2058": {"test_system": "A2058", "test": "Induction of cell cycle arrest in human A2058 cells assessed as increase in accumulation at G2/M phase at 10 uM after 16 hrs by propidium iodide staining based flow cytometric method", "type": "functional", "method_in_brief": "(§2)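 Seeded at 3×10^5 cells/well for 24 h at 37°C, then exposed to 10 µM inhibitor or 0.5% (v/v) DMSO for 8 or 16 h. Trypsin-harvested, fixed in cold 70% ethanol at -20°C for 1 h, stained 30 min at 4°C with 50 µg/mL PI in non-lysis solution. Phase distribution (sub-G1, G0/G1, S, G2/M) read by FACScan; triplicate experiments, mean ± SE.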"}, "A-375": {"test_system": "A-375", "test": "Induction of cell cycle arrest in human A375 cells assessed as increase in accumulation at G2/M phase at 10 uM after 8 hrs by propidium iodide staining based flow cytometric method", "type": "functional", "method_in_brief": "as §2"}, "hTERT-BJ": {"test_system": "hTERT-BJ", "test": "Cytotoxicity against human BJ-5ta cells at 10 uM measured up to 72 hrs by MTT assay", "type": "cell-based", "method_in_brief": "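Cells seeded at 4×10^4/well, treated 24 h after plating with inhibitor or 0.5% (v/v) DMSO vehicle for 24, 48 or 72 h. MTT added, 3 h at 37°C under 5% CO2, formazan solubilised, absorbance at 570 nm. Viability in arbitrary units, mean ± SE of at least three independent experiments versus control. Cells grown in DMEM/10% FBS at 37°C, 5% CO2; BJ-5ta cultured in 4:1 DMEM/Medium 199 with hygromycin B.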"}, "[3]": {"target": "T3, M-phase inducer phosphatase 3 (Homo sapiens, UniProt P30307)", "T3 sequence (P30307 whole entry)": "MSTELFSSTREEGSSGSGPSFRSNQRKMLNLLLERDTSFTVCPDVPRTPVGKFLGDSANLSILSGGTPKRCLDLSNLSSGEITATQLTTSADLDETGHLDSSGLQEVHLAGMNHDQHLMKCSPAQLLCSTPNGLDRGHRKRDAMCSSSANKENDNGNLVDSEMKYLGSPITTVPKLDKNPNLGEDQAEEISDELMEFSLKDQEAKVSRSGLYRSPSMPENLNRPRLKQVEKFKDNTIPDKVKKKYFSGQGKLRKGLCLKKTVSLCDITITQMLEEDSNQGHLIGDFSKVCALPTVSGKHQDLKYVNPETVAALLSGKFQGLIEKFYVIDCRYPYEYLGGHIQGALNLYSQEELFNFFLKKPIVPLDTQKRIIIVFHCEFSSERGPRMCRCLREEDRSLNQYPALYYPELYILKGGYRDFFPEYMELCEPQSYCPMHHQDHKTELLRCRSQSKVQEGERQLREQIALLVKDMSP", "test": "Inhibition of N-terminal His6-tagged human CDC25C (280 to 454 residues) expressed in Escherichia coli BL21(DE3) cells using OMFP as substrate by double reciprocal Lineweaver-Burk plot analysis", "method_in_brief": "as §1"}}, "note": "The source made the active and inactive calls. The rule behind the calls is not given here."}
{"smiles": "CCOC(=O)c1cccc(Nc2cc(OC)cc3ccccc23)c1", "values": [{"measurement": "Ki", "setting": "[1]", "value": 3, "unit": "µM"}, {"measurement": "inhibition", "setting": "[2]", "value": "Active"}, {"measurement": "Activity", "setting": "A2058", "value": "Active"}, {"measurement": "Activity", "setting": "A-375", "value": "Active"}, {"measurement": "Activity", "setting": "hTERT-BJ", "value": "Non-Toxic"}, {"measurement": "Ki", "setting": "[3]", "value": 1.9, "unit": "µM"}]}
